Here are results for 33 sequences from the array DNA melting data of Ke et al. (doi:10.1101/2024.01.08.574731).

A short description of data set [1]: melting temperature; fluorescence melt of hairpins on a sequencing array, two-state fit, raised by 9.35 °C to match UV melts. Conditions: sodium 0.088 M. The method, boiled down:
(§1)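 Folding enthalpy and melting temperature come from bootstrapped two-state fits to Cy3 fluorescence of library hairpins carrying annealed Cy3 and quencher oligos on a sequenced MiSeq flow cell. Imaging was done in 50 mM Na-HEPES pH 8.0, 25 mM NaCl, stepping by 2.5 °C up to 60 °C, and signals were normalised to pre-quench Cy3 and to control constructs. Results of four replicates were combined by inverse variance, and fitted temperatures were raised by 9.35 °C to match UV melts.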

The nature of data set [2]: folding enthalpy; higher = less favourable; fluorescence melt of hairpins on a sequencing array, two-state fit. The following applies: sodium 0.088 M. The method, boiled down: as §1

For GCGGATTCCGC ((((...)))), the Tm in data set [1] came to 54.3 °C. The folding enthalpy in data set [2] was -24.9 kcal/mol.
Taken in the same sequence, the figures for GCGGCAACCCGC ((((....)))) were 51.9 °C and -24.7 kcal/mol.
As to GCGGCAACCGC ((((...)))), the Tm in data set [1] is 51.7 °C. Moreover, the folding enthalpy in data set [2] is -23.4 kcal/mol.
The matching figures for GCGGCAGCCCGC ((((....)))): 59.1 °C and -10.3 kcal/mol.
With GCGGCATCGAAAGATCGC (((..(((....)))))), the Tm in data set [1] was determined as 45.6 °C. Moreover, in data set [2], the folding enthalpy is -22.7 kcal/mol.
Taken in the same sequence, the figures for GCGGCCAGCCGC ((((....)))) were 67.3 °C and -20.5 kcal/mol.
As for GCGGCCGAAAGGCCTCGC ((((((....)))..))), in data set [1], the Tm is 56.2 °C. Also, in data set [2], the folding enthalpy was -12.5 kcal/mol.
Taken in the same sequence, the figures for GCGGCCGCCGC ((((...)))) were 55.1 °C and -19.9 kcal/mol.
Taken in the same sequence, the figures for GCGGCCGTCCGC ((((....)))) were 58.6 °C and -25.8 kcal/mol.
Taken in the same sequence, the figures for GCGGCCTACCGC ((((....)))) were 55.8 °C and -29.4 kcal/mol.
GCGGCCTTCCGC ((((....)))): the Tm in data set [1] turned out to be 57.9 °C. Moreover, the folding enthalpy in data set [2] is -19.9 kcal/mol.
As for GCGGCGCACCGC ((((....)))), the Tm in data set [1] was determined as 59.7 °C. Also, the folding enthalpy in data set [2] was -14.2 kcal/mol.
The matching figures for GCGGCGCGAAAGCACAGC ((.(.((....)).).)): 63.7 °C and -29.9 kcal/mol.
Taken in the same sequence, the figures for GCGGCGCGAAAGCCCTGC ((.(.((....)).).)) were 45.6 °C and -18.3 kcal/mol.
Taken in the same sequence, the figures for GCGGCGCGAAAGCCTCGC (((..((....))..))) were 55.8 °C and -18.6 kcal/mol.
With GCGGCGGCGAAAGCCCGC (((..(((....)))))), the Tm in data set [1] is 65.6 °C. For the same sequence, the folding enthalpy in data set [2] was -12.3 kcal/mol.
Taken in the same sequence, the figures for GCGGCGGGAAACCGCCAC (.(((((....))))).) were 52.6 °C and -10.5 kcal/mol.
As for GCGGCGTCCCGC ((((....)))), the Tm in data set [1] is 56.7 °C. Moreover, the folding enthalpy in data set [2] is -14.5 kcal/mol.
Taken in the same sequence, the figures for GCGGCTACCGC ((((...)))) were 57.7 °C and -21 kcal/mol.
The matching figures for GCGGCTCACCGC ((((....)))): 63 °C and -26.9 kcal/mol.
Taken in the same sequence, the figures for GCGGCTCCCGC ((((...)))) were 56.9 °C and -23.7 kcal/mol.
Regarding GCGGCTGCCGC ((((...)))), the Tm in data set [1] stood at 57.1 °C. Besides, the folding enthalpy in data set [2] is -31.2 kcal/mol.
Regarding GCGGCTGGAAACAACCGC ((((.((....)).)))), the Tm in data set [1] amounted to 54 °C. In data set [2], the folding enthalpy is -45 kcal/mol.
The matching figures for GCGGCTTCCGC ((((...)))): 57.8 °C and -25.9 kcal/mol.
Taken in the same sequence, the figures for GCGGGAGGAAACCCCCAC (.(((.(....).))).) were 27.7 °C and -10.6 kcal/mol.
Taken in the same sequence, the figures for GCGGGAGTCCGC ((((....)))) were 55.7 °C and -23.6 kcal/mol.
Turning to GCGGGATCGAAAGATCGC (((..(((....)))))), in data set [1], the Tm came to 51 °C. In addition, the folding enthalpy in data set [2] is -13.8 kcal/mol.
Taken in the same sequence, the figures for GCGGGATGCCGC ((((....)))) were 55.8 °C and -22.6 kcal/mol.
The matching figures for GCGGGATTCCGC ((((....)))): 59.1 °C and -20.5 kcal/mol.
The matching figures for GCGGGCCCCCGC ((((....)))): 64.4 °C and -23.5 kcal/mol.
As for GCGGGCCTCCGC ((((....)))), the Tm in data set [1] turned out to be 64 °C. In data set [2], the folding enthalpy was -22.5 kcal/mol.
Taken in the same sequence, the figures for GCGGGCGAAAGCCGACGC ((((((....)))..))) were 61.9 °C and -19.9 kcal/mol.
GCGGGGACGAAAGTCCGC (((..(((....)))))): in data set [1], the Tm was 58.5 °C. Also, the folding enthalpy in data set [2] is -13.2 kcal/mol.
